These results are taken from ChEMBL document CHEMBL1126849, “Synthesis of A-ring fluorinated derivatives of (17 alpha,20E/Z)-[125I]iodovinylestradiols: effect on receptor binding and receptor-mediated target tissue uptake” (J Med Chem, 1993).

The test system of the data set is Rattus norvegicus. In words: Biodistribution in uterus/spleen, muscle, lungs of immature female rat after 3 hour administration of 3 micro Ci (111 kBq) in the absence of 60 microg estradiol. It is filed as ADME, organism-based. The conditions noted are these: in vivo. An outline of the steps: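 Immature female Long Evans rats (21–24 days, 45–70 g), 3–5 per group, unanesthetized in retention cages, given 3 μCi (111 kBq) 125I-labeled steroid by lateral tail vein. Vehicle: ethanol diluted with saline containing 1% Tween-80, final ethanol 9%. +E2 group co-injected 60 μg unlabeled estradiol (1 h only). Killed under ether; tissues KCl-washed, weighed, gamma-counted. Output: %ID/g (mean, SE) and uterus to blood or nontarget (muscle, spleen, lungs) ratios.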

Each structure is given as a SMILES string.

Take `C[C@]12CC[C@@H]3c4cc(F)c(O)cc4CC[C@H]3[C@@H]1CC[C@@]2(O)/C=C/I`: the ID/g is recorded as 1.49%.
